Source: ChEMBL document CHEMBL4732030, “Aloe-emodin derived azoles as a new structural type of potential antibacterial agents: design, synthesis, and evaluation of the action on membrane, DNA, and MRSA DNA isomerase” (RSC Med Chem, 2021)
In brackets after ≈: the same amount, converted by molar mass. Activity calls are given as the source filed them. The rule behind the calls is not given here.

Tests used:
[1] = tested on: Staphylococcus aureus; test: Antibacterial activity against methicillin resistant Staphylococcus aureus assessed as inhibition of bacterial growth after 24 hrs by microbroth dilution method; format: functional
Procedure, shortened: (§1)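 Inoculum adjusted in sterile saline to 1×10^5 CFU. Compounds dissolved in DMSO as stock, then diluted in Mueller-Hinton broth as a two-fold series from 512 to 0.5 µg/mL (11 levels). Inoculated dilutions incubated at 37 °C for 24 h, and the MIC recorded.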

[2] = tested on: Enterococcus faecalis; test: Antibacterial activity against Enterococcus faecalis assessed as inhibition of bacterial growth after 24 hrs by microbroth dilution method; format: functional
Procedure, shortened: (§2)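 Bacterial inoculum set to 1×10^5 CFU with sterile saline. Test agents and reference drugs, from DMSO stocks, diluted in Mueller-Hinton broth to 512, 256, 128, 64, 32, 16, 8, 4, 2, 1 and 0.5 µg/mL. Inoculated dilutions incubated 37 °C for 24 h.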

[3] = tested on: Staphylococcus aureus; test: Antibacterial activity against Staphylococcus aureus assessed as inhibition of bacterial growth after 24 hrs by microbroth dilution method; format: functional; procedure, shortened: as §2
[4] = tested on: Staphylococcus aureus; test: Antibacterial activity against Staphylococcus aureus ATCC 25923 assessed as inhibition of bacterial growth after 24 hrs by microbroth dilution method; format: functional; procedure, shortened: as §2
[5] = tested on: Staphylococcus aureus; test: Antibacterial activity against Staphylococcus aureus ATCC 29213 assessed as inhibition of bacterial growth after 24 hrs by microbroth dilution method; format: functional; procedure, shortened: as §1
[6] = tested on: Klebsiella pneumoniae; test: Antibacterial activity against Klebsiella pneumoniae assessed as inhibition of bacterial growth after 24 hrs by microbroth dilution method; format: functional; procedure, shortened: as §2
[7] = tested on: Escherichia coli; test: Antibacterial activity against Escherichia coli assessed as inhibition of bacterial growth after 24 hrs by microbroth dilution method; format: functional; procedure, shortened: as §2
[8] = tested on: Escherichia coli; test: Antibacterial activity against Escherichia coli ATCC 25922 assessed as inhibition of bacterial growth after 24 hrs by microbroth dilution method; format: functional; procedure, shortened: as §2
[9] = tested on: Pseudomonas aeruginosa; test: Antibacterial activity against Pseudomonas aeruginosa assessed as inhibition of bacterial growth after 24 hrs by microbroth dilution method; format: functional; procedure, shortened: as §2
[10] = tested on: Pseudomonas aeruginosa; test: Antibacterial activity against Pseudomonas aeruginosa ATCC 27853 assessed as inhibition of bacterial growth after 24 hrs by microbroth dilution method; format: functional; procedure, shortened: as §2
[11] = tested on: Acinetobacter baumannii; test: Antibacterial activity against Acinetobacter baumannii assessed as inhibition of bacterial growth after 24 hrs by microbroth dilution method; format: functional; procedure, shortened: as §2
[12] = tested on: Staphylococcus aureus; test: Potency index, ratio of norfloxacin MIC to compound MIC for antibacterial activity against Staphylococcus aureus incubated for 24 hrs by microbroth dilution method; format: functional
[13] = Cytotoxicity against human LO2 cells assessed as cell viability at 12.5 uM after 72 hrs by CCK8 assay; format: cell-based, L02; settings: read-out: Activity
Procedure, shortened: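 Normal human liver LO2 cells seeded at 3000/well and cultured 24 h. Compound added at 100 to 6.25 µM in PBS containing 1% DMSO, then incubated 72 h. CCK8 added for 2 h at 37 °C and absorbance read at 450 nm.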

[14] = Cytotoxicity against human HepG2 cells assessed as cell viability at 12 uM after 72 hrs by CCK8 assay; format: cell-based; settings: read-out: Activity
[15] = tested on: Staphylococcus aureus; test: Induction of ROS generation in methicillin-resistant Staphylococcus aureus after 6 hrs by DCFH-DA dye based fluorometric analysis; format: functional, organism-based
Procedure, shortened: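 MRSA cells at 10^6 CFU/mL were exposed to increasing concentrations of compound for 6 h at 37 °C, then washed with PBS. They were loaded with 10 μM DCFH-DA for 30 min in the dark at 37 °C. DCF fluorescence was read at ex 485/em 528 nm and expressed as fold increase over untreated control cells.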

[16] = tested on: Cell membrane; test: Disruption of membrane integrity in methicillin-reisitant Staphylococcus aureus assessed as increase in fluorescence intensity at 12 times MIC measured within 50 mins by PI-staining based fluorescence analysis
Procedure, shortened: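 Overnight MRSA culture pelleted, washed and resuspended in 5 mM glucose/5 mM HEPES pH 7.4 (1:1). Compound at 12× MIC added to 2 mL suspension containing 10 µM propidium iodide. Fluorescence followed at ex 535/em 617 nm. Water-treated suspension served as control.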

[17] = tested on: Cell membrane; test: Disruption of membrane integrity in methicillin-reisitant Staphylococcus aureus assessed as increase in red fluorescence at 12 times MIC by PI-staining based fluorescence microscopy analysis
Procedure, shortened: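 Overnight MRSA cultures treated at 12× MIC, with 0.1% Triton X-100 as positive control and untreated cells as negative control. Cells washed once in 1× PBS and stained with 4.5 mM propidium iodide for 15 min at 37 °C. Imaged by fluorescence microscopy, 10× objective, green-light excitation.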

[18] = tested on: Calf thymus DNA; test: Binding affinity to calf thymus DNA assessed as DNA intercalation by neutral red dye based UV-visible spectroscopic method; format: nucleic-acid assay; settings: Bos taurus
Procedure, shortened: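 Neutral red stock prepared in doubly distilled water and kept cool and dark. DNA stock concentration was set by A260 (ε260 = 6600 L·mol−1·cm−1, per phosphate), with A260/A280 >1.8. All solutions were in Tris-HCl pH 7.4. UV spectra were taken at room temperature in 1.0 cm quartz cells.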

[19] = tested on: Calf thymus DNA; test: Binding affinity to calf thymus DNA assessed as DNA intercalation by measuring hypochromic shift by UV-visible absorption spectrophotometric method; format: nucleic-acid assay; settings: Bos taurus
Procedure, shortened: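 DNA held fixed while compound concentration was raised stepwise, in Tris-HCl buffer pH 7.4. UV-vis spectra recorded at room temperature in 1.0 cm quartz cells, monitoring the 260 nm DNA band. Binding constant came from a linear fit of A0/(A−A0) against 1/[compound]. DNA stock concentration was set by A260 (ε260 = 6600 L·mol−1·cm−1, per phosphate), with A260/A280 >1.8.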

[20] = tested on: Staphylococcus aureus; test: Potency index, ratio of norfloxacin MIC to compound MIC for antibacterial activity against methicillin resistant staphylococcus aureus incubated for 24 hrs by microbroth dilution method; format: functional

Structure (SMILES)	MIC [1] [µg/mL]	MIC [2] [µg/mL]	MIC [3] [µg/mL]	MIC [4] [µg/mL]	MIC [5] [µg/mL]	MIC [6] [µg/mL]	MIC [7] [µg/mL]	MIC [8] [µg/mL]	MIC [9] [µg/mL]	MIC [10] [µg/mL]	MIC [11] [µg/mL]	Ratio [12]	viability at 72 h, 12.5 µM [13] [%]	viability at 72 h, 12 µM [14] [%]	Activity [15]	Activity [16]	Activity [17]	Activity [18]	Activity [19]	Ratio [20]
Cc1nnnn1Cc1cc(O)c2c(c1)C(=O)c1cccc(O)c1C2=O	32 (≈ 95.2 µM)	16 (≈ 47.6 µM)	16 (≈ 47.6 µM)	64 (≈ 190 µM)	64 (≈ 190 µM)	64 (≈ 190 µM)	64 (≈ 190 µM)	64 (≈ 190 µM)	128 (≈ 381 µM)	32 (≈ 95.2 µM)	32 (≈ 95.2 µM)									
CCc1nc2ccccc2n1Cc1cc(O)c2c(c1)C(=O)c1cccc(O)c1C2=O	64 (≈ 161 µM)	16 (≈ 40.2 µM)	64 (≈ 161 µM)	128 (≈ 321 µM)	64 (≈ 161 µM)	64 (≈ 161 µM)	64 (≈ 161 µM)	32 (≈ 80.3 µM)	64 (≈ 161 µM)	64 (≈ 161 µM)	64 (≈ 161 µM)									
Cc1ncc([N+](=O)[O-])n1Cc1cc(O)c2c(c1)C(=O)c1cccc(O)c1C2=O	64 (≈ 169 µM)	128 (≈ 337 µM)	4 (≈ 10.5 µM)	16 (≈ 42.2 µM)	128 (≈ 337 µM)	128 (≈ 337 µM)	128 (≈ 337 µM)	64 (≈ 169 µM)	64 (≈ 169 µM)	32 (≈ 84.4 µM)	32 (≈ 84.4 µM)	2								
CCn1cc(C(=O)O)c(=O)c2cc(F)c(N3CCNCC3)cc21 [NORFLOXACIN]	8 (≈ 25.1 µM)	32 (≈ 100 µM)	8 (≈ 25.1 µM)	1 (≈ 3.13 µM)	1 (≈ 3.13 µM)	4 (≈ 12.5 µM)	16 (≈ 50.1 µM)	8 (≈ 25.1 µM)	8 (≈ 25.1 µM)	2 (≈ 6.26 µM)	0.5 (≈ 1.57 µM)									
O=C1c2cccc(O)c2C(=O)c2c(O)cc(CCl)cc21	32 (≈ 111 µM)	256 (≈ 887 µM)	64 (≈ 222 µM)	64 (≈ 222 µM)	128 (≈ 443 µM)	32 (≈ 111 µM)	128 (≈ 443 µM)	32 (≈ 111 µM)	64 (≈ 222 µM)	32 (≈ 111 µM)	64 (≈ 222 µM)									
O=C1c2cccc(O)c2C(=O)c2c(O)cc(Cn3c4ccccc4c4ccccc43)cc21	32 (≈ 76.3 µM)	128 (≈ 305 µM)	8 (≈ 19.1 µM)	16 (≈ 38.1 µM)	32 (≈ 76.3 µM)	128 (≈ 305 µM)	128 (≈ 305 µM)	64 (≈ 153 µM)	64 (≈ 153 µM)	64 (≈ 153 µM)	64 (≈ 153 µM)									
O=C1c2cccc(O)c2C(=O)c2c(O)cc(CSc3nc4ccccc4[nH]3)cc21	32 (≈ 79.5 µM)	32 (≈ 79.5 µM)	4 (≈ 9.94 µM)	128 (≈ 318 µM)	16 (≈ 39.8 µM)	64 (≈ 159 µM)	64 (≈ 159 µM)	128 (≈ 318 µM)	128 (≈ 318 µM)	64 (≈ 159 µM)	16 (≈ 39.8 µM)									
O=C1c2cccc(O)c2C(=O)c2c(O)cc(Cn3cnnn3)cc21	2 (≈ 6.21 µM)	4 (≈ 12.4 µM)	16 (≈ 49.6 µM)	64 (≈ 199 µM)	1 (≈ 3.1 µM)	32 (≈ 99.3 µM)	128 (≈ 397 µM)	64 (≈ 199 µM)	64 (≈ 199 µM)	16 (≈ 49.6 µM)	16 (≈ 49.6 µM)		> 60	> 50	inactive	Active	Active	Active	Active	4
O=C1c2cccc(O)c2C(=O)c2c(O)cc(Cn3cnc4cc([N+](=O)[O-])ccc43)cc21	64 (≈ 154 µM)	16 (≈ 38.5 µM)	32 (≈ 77 µM)	64 (≈ 154 µM)	32 (≈ 77 µM)	64 (≈ 154 µM)	64 (≈ 154 µM)	32 (≈ 77 µM)	32 (≈ 77 µM)	32 (≈ 77 µM)	32 (≈ 77 µM)									
